Laboratory results published in publication PMC3561458 (Investigational new drugs, 2011).

Key:
patients [1] = conditions: cited from earlier work
patients [2] = conditions: cited from earlier work; remark: listed apart in the source
CDK4 = conditions: cited from earlier work
patients [3] = conditions: intravenous; cited from earlier work
CDK2 = conditions: cited from earlier work
CDK7 = conditions: cited from earlier work
CDK1 = conditions: cited from earlier work
Urinary excretion = assay type: in vivo, human; conditions: patients at the RP2D in S1
Method in brief: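 Urine is collected only from S1 patients dosed at the recommended phase II dose, with once-daily oral dosing for 7 days in 2-week cycles. Parent compound and metabolite in urine are measured by validated LC-MS-MS, with calibration ranges of 0.217–109 μM for the parent and 0.210–105 μM for the metabolite.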

Plasma pharmacokinetics = assay type: in vivo, human; conditions: across doses
Method in brief: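 The test compound is given orally once daily for 7 days in 2-week cycles (S1). Plasma is sampled in cycle 1 on days 1, 2, 4, 7, 8 and 9, and in cycle 2 on days 1, 4 and 7. Cycle 1 day 1 is sampled from 30 min to 24 h after dosing and day 7 from 30 min to 96 h. Parent and metabolite are measured by validated LC-MS-MS, with calibration ranges of 0.00109–1.09 and 0.00105–1.05 μM respectively.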

Cc1ncc(-c2ccnc(Nc3ccc(S(C)(=O)=O)cc3)n2)n1C(C)C [AZD438]
toxicities (patients [1]): myelotoxicity, GI toxicity, fatigue, skin rash and electrolytes inbalance, with no neurological toxicity

C[C@]12O[C@H](C[C@]1(O)CO)n1c3ccccc3c3c4c(c5c6ccccc6n2c5c31)CNC4=O [CEP-701]
most frequently reported side effects (patients [2]): predominantly GI-related (nausea, diarrhea, anorexia, constipation, and vomiting), and asthenia
patients with stable disease for at least six months (patients [2]): three
patients with stable disease for more than three months (patients [2]): Seven of 30

CCc1cnn2c(NCc3ccc[n+]([O-])c3)cc(N3CCCC[C@H]3CCO)nc12 [dinaciclib]
toxicities (patients [1]): myelotoxicity, GI toxicity, fatigue, skin rash and electrolytes inbalance, with no neurological toxicity

CN1CC[C@H](c2c(O)cc(O)c3c(=O)cc(-c4ccccc4Cl)oc23)[C@H](O)C1 [flavopiridol, reference compound]
inhibition of CDK4 (CDK4): demonstrated inhibition
clinical activity (patients [3]): showed activity in some patients with non-Hodgkin’s lymphoma, renal, prostate, colon, and gastric carcinomas
main side effects (patients [3]): secretory diarrhea, a proinflammatory syndrome associated with hypotension, and hyperglycemia
inhibition of CDK2 (CDK2): demonstrated inhibition
inhibition of CDK7 (CDK7): demonstrated inhibition
inhibition of CDK1 (CDK1): demonstrated inhibition

Nc1nc2cccc(-c3ccc(CN4CCS(=O)(=O)CC4)cc3)n2n1 [metabolite]
amount excreted in urine (Urinary excretion): 13 % of dose
AUC0-24 of the metabolite relative to parent compound (Plasma pharmacokinetics): approximately 30%
Cmax of the metabolite relative to parent compound (Plasma pharmacokinetics): approximately 30%

CC[C@H](CO)Nc1nc(NCc2ccccc2)c2ncn(C(C)C)c2n1 [seliciclib]
toxicities (patients [1]): myelotoxicity, GI toxicity, fatigue, skin rash and electrolytes inbalance, with no neurological toxicity
